Assay outcomes: PubChem BioAssay, several laboratories
Most compounds without a hit are left out; they make up all but 2.1% or so of the library.
MC4R barr agon: human MC4R agonism via beta-arrestin. P32245. U2OS MC4R beta-arrestin complementation, luminescence; percent of melanotan II response, DMSO zero. hit rate 0.98% among 360,000. activation, % at 8.9 µM;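 active = activation above a per-plate cutoff, the mean activation of sample wells on that plate plus 3 SD, cut at about 8% in these data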
Target sequence (P32245 whole entry, looked up): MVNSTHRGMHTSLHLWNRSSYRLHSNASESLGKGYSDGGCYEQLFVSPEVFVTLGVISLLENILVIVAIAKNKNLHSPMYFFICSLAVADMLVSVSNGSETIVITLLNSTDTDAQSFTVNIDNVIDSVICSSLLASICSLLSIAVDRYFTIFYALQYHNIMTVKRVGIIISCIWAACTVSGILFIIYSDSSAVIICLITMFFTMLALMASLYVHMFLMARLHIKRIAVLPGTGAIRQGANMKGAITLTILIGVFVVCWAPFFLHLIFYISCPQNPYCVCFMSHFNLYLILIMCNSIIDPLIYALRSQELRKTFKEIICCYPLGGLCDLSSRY
F508del corr: correctors of CFTR F508del function in bronchial epithelial cells. CFBE cells, YFP halide quenching; stimulated with forskolin plus potentiator P3; % fluorescence drop versus neutral controls. activity (quench increase), % at 7.58 µM. hit rate 0.36% among 350,000. AID 720511;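 active = mean added fluorescence quench of at least 8% versus neutral control, with both replicates also reaching 8%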;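 also: cells transiently co-express mutant CFTR-F508del with the halide-sensitive YFP; corrector assay measuring rescue of mutant channel to the surface after 24 h compound exposure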
SMARCA2 act: increases SMARCA2 function in MMTV reporter cells | hit rate 1% among 370,000 | MG213 cells, MMTV-luciferase reporter, dexamethasone, overnight | AID 652017 | activation, % at 9.1 µM; in the data active = activation above about 7.8%
MC4R antagonist: blocks human MC4R cAMP signaling. P32245. inhibition, % at 6.5 µM. MC4R-expressing cells, MTII-stimulated cAMP, LANCE TR-FRET. hit rate 0.48% among 360,000;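 active = inhibition above its plate's cutoff, the mean of tested wells on that plate plus 3 SD, cut at about 29% in these data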
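Material: U2OS-MC4R stable cell line | Reagent: Melanotan II challenge after compound preincubation | Doses: One concentration, 6.5 µM nominal | Incubation: 30-min compound preincubation, 1-h Melanotan II challenge, 1-h detection, room temperature | Signal: TR-FRET cAMP assay | Replicates: One well per compound, no replicates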
Large screens that a line does not name were inactive.

Cc1cccc(C(=O)Nc2nnc(SCC(=O)Nc3ccc4c(c3)oc3ccccc34)s2)c1	MC4R barr agon 9.4 (no result: F508del corr)
Cc1cccc(OCc2nnc(SCC(=O)Nc3ccc(C)c(C)c3)o2)c1	MC4R barr agon 8.8
C[C@@H]1CN([C@@H](C)CO)C(=O)c2cccc(NC(=O)CCCCCC(=O)Nc3ccccc3N)c2O[C@@H]1CN(C)S(=O)(=O)c1ccc(Cl)cc1	none (no result: MC4R barr agon, SMARCA2 act, MC4R antagonist)
CCC(=O)Nc1ccc2c(c1)C(=O)N(C)C[C@H](OC)[C@H](C)CN(C(=O)CN(C)C)[C@@H](C)CO2	none (no result: MC4R barr agon, SMARCA2 act, MC4R antagonist)
Cc1ccc(-c2cccc(-c3cc(=O)oc4ccc(C(C)(C)C)cc34)c2)cc1	F508del corr 8.7
Brc1ccccc1/C=N/Nc1ccc2ccccc2n1	none (no result: F508del corr)
C=CC[C@@H](CC(=O)N[C@H](CO)Cc1ccccc1)C(=O)N[C@H](COC(=O)[C@@H](CC=C)CC(=O)OC(C)(C)C)Cc1ccccc1	MC4R barr agon 9.8
COCCNc1nnc(SC(C)C(=O)Nc2c(C)n(C)n(-c3ccccc3)c2=O)s1 (configuration not stated)	none
CCOc1ccc(S(=O)(=O)Nc2ccc(F)cc2)c(C)c1C	MC4R barr agon 8.8 (no result: F508del corr)
CC(=C1C(=O)c2ccccc2C1=O)N1CCc2ccccc2C1	SMARCA2 act 7.9
CC(=O)Nc1ccc(-c2csc(NC(=O)CN3C(=O)NC4(CCCC4)C3=O)n2)cc1	F508del corr 8.1
O=C(CN1CCN(S(=O)(=O)c2ccccc2)CC1)Nc1ccccc1C(=O)c1ccccc1	none (no result: F508del corr)
CO[C@@H]1CN(C)C(=O)c2ccc(NC(C)=O)cc2OC[C@H](C)N(Cc2ccc(F)cc2)C[C@H]1C	none (no result: MC4R barr agon, SMARCA2 act, MC4R antagonist)
CNC[C@@H]1Oc2ccc(NC(=O)Nc3c(C)noc3C)cc2CC(=O)N([C@@H](C)CO)C[C@H]1C	none (no result: MC4R barr agon, SMARCA2 act, MC4R antagonist)
COc1ccc(CCn2c(NN=C(C)C)nc3c2c(=O)[nH]c(=O)n3C)cc1	F508del corr 9.8
CCCCCOc1ccc(Cn2ccnc2)cc1[N+](=O)[O-]	none
CCOc1cc(S(=O)(=O)Nc2ccc(CC)cc2)ccc1Cl	MC4R barr agon 9.4 (no result: F508del corr)
Cc1oncc1C(=O)Nc1cccc2ccccc12	none
c1ccc(C(c2ccccn2)c2ccccn2)cc1	none (no result: F508del corr)
COc1ccc2[nH]c(C(=O)N/N=C/c3ccc(O)cc3O)cc2c1	F508del corr 12.0
COc1ccc(Nc2oc(-c3ccc(OC)cc3)nc2C#N)cc1	none
C[C@@H]1CN([C@H](C)CO)C(=O)c2cc(NC(=O)C3CCCCC3)ccc2O[C@@H]1CN(C)Cc1ccc(Oc2ccccc2)cc1	none (no result: MC4R barr agon, SMARCA2 act, MC4R antagonist)
Nc1[nH]c(C(=O)c2ccccc2)c(-c2ccccc2Br)c1C(=O)NCCc1c[nH]c2ccccc12	none (no result: MC4R barr agon, MC4R antagonist)
COc1ccc(NC(=O)Nc2ccc3c(c2)C(=O)N([C@@H](C)CO)C[C@@H](C)[C@H](CN(C)Cc2ccc(C(=O)O)cc2)O3)cc1	none (no result: MC4R barr agon, SMARCA2 act, MC4R antagonist)
CC(C)C1C(C#N)=C(N)Oc2n[nH]c(-c3ccc4ccccc4c3)c21 (configuration not stated)	MC4R barr agon 9.4 (no result: F508del corr)
Cn1nc(C(=O)Nc2ccc(Cl)cc2)cc1C(=O)Nc1ccc(Cl)cc1	none
CC(C(=O)O)N(C(=O)c1ccccc1)c1ccc(F)cc1 (configuration not stated)	F508del corr 10.0
CCOc1ccc2[nH]c(C(=O)N/N=C/c3ccc(OC)cc3)cc2c1	F508del corr 18.0
Cc1ccc(N2C(=O)CCSC23C(=O)Nc2ccccc23)cc1 (configuration not stated)	none (no result: F508del corr)
CN(C)CC(=O)N[C@@H]1CC[C@@H](CC(=O)NCc2ccc(Cl)cc2)O[C@H]1CO	none (no result: MC4R barr agon, SMARCA2 act, MC4R antagonist)
Cn1c(NCc2ccccc2F)nc2cc(-c3ccsc3)sc2c1=O	F508del corr 8.1
C[C@H]1C[C@H]2[C@@H]3CCC4=CC(=O)C=C[C@]4(C)[C@@]3(F)[C@@H](O)C[C@]2(C)[C@@]1(O)C(=O)CO	F508del corr 10
CC1=C(C(=O)OC2CCCCC2)C(c2ccccc2Br)NC(=O)N1 (configuration not stated)	MC4R barr agon 8.2
O=C(NNC(=O)c1ccncc1)Nc1ccc(Cl)cc1	F508del corr 8.2
COc1cccc2c1C(=O)C=C(C)C2=O	F508del corr 15.7
N#Cc1cc(O)c(-n2nnc3ccccc32)cc1C#N	none
CC(C)c1ccc(N(CC(=O)NCCc2ccccc2)C(=O)c2csnn2)cc1	SMARCA2 act 7.8
C=Cc1ccc(C(=O)Nc2nnc(-c3cccnc3)s2)cc1	none (no result: MC4R barr agon, F508del corr, MC4R antagonist)
O=C(Nc1ccccc1)c1ccn[nH]1	none (no result: F508del corr)
NS(=O)(=O)c1ccc(NC(=O)c2cccc3cc4ccccc4nc23)cc1	F508del corr 19
O=C1c2ccccc2C(=O)c2c1cccc2N(CCO)CCO	F508del corr 13
O=C(c1ccc(F)cc1)N1CC(=O)N2[C@@H](CO)[C@H](c3ccc(C#CC4CCCC4)cc3)[C@@H]2C1	none (no result: MC4R barr agon, SMARCA2 act, MC4R antagonist)
N#Cc1cc(Sc2ccccn2)c([N+](=O)[O-])cc1C#N	F508del corr 12.5
O=C(CSc1nnc(CCCN2C(=O)c3cccc4cccc(c34)C2=O)n1-c1ccccc1)N1CCCCC1	SMARCA2 act 8.1 (no result: F508del corr)
O=C(Nc1cc(C(F)(F)F)cc(C(F)(F)F)c1)c1ccc(Cn2cc(C(F)(F)F)ccc2=O)cc1	MC4R barr agon 8.4 (no result: F508del corr)
O=c1ccc2[n+]([O-])c3ccc(O)cc3oc-2c1	F508del corr 23
Cc1ccc(OCCSc2nc(N)cc(N)n2)cc1	none
Cc1nn2cc(-c3cccc(Cl)c3)cnc2c1Br	F508del corr 9.5
O=C(COC(=O)c1cccc2ccccc12)Nc1ncc(C(F)(F)F)cc1Cl	MC4R barr agon 8.7 (no result: F508del corr)
Cc1nn(C)cc1CNC(=O)/C=C/c1cnn(C)c1	none (no result: F508del corr)
CC(=O)Nc1ccc(NC(=O)COc2cccc3c2OC(C)(C)C3)cc1	F508del corr 11
O=c1[nH]c(/C=C/c2ccccc2Cl)c([N+](=O)[O-])c(=O)[nH]1	none
C[C@@H]1CN([C@@H](C)CO)C(=O)Cc2cc(NC(=O)Nc3ccc(F)cc3)ccc2O[C@H]1CN(C)C(=O)Nc1cccc2ccccc12	none (no result: MC4R barr agon, SMARCA2 act, MC4R antagonist)
CCC(=O)N1CCN(c2nc(CC)nc3sc4c(c23)CCCC4)CC1	none
CC(=O)[C@@]1(O)Cc2c(O)c3c(c(O)c2[C@H](O[C@H]2C[C@H](N)[C@H](O)[C@H](C)O2)C1)C(=O)c1ccccc1C3=O	F508del corr 22
